From PubChem BioAssay
HePTP inhibitor = blocks human HePTP tyrosine phosphatase. actives 0.64% (n = 110,000). P35236. AID 521. inhibition, % at 20 µM. recombinant HePTP phosphatase activity, OD absorbance; in the data active means inhibition above about 50%;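 further: plate controls were vehicle for no effect and reference inhibitor for full effect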
Target sequence (P35236 whole entry, looked up): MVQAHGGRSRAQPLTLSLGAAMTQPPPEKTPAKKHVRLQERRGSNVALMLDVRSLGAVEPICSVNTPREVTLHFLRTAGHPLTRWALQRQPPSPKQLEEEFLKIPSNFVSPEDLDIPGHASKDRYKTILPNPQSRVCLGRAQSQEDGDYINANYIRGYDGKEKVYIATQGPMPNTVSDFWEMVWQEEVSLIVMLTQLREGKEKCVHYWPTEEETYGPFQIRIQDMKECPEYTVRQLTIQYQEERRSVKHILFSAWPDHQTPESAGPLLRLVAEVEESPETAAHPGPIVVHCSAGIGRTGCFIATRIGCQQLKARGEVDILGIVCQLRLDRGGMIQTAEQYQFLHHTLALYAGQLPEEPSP
AP ELISA ortho = orthogonal test for alternative complement pathway inhibitors; Human serum alternative complement pathway, LPS-coated ELISA, C3 deposition; tested in compound mixtures; inhibition, % at 5 µM; actives 0.08% (n = 62,000); AID 1235;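 active means inhibition above 30% in each of the two pooled mixtures holding the compound, so the lower value exceeds 30%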;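 further: 0% = serum in Mg-EGTA without compound and 100% = EDTA serum blank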
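Assay system: human serum alternative complement pathway, C3 deposition on LPS-coated wells; Dosing: 5 µM per compound in ten-compound mixtures; Detection: Anti-C3 ELISA, OD 450 nm; Buffer or medium: Mg2+-EGTA GVB++ buffer containing human serum at 1:15 dilution; Timing: 1 h at 37 °C; Replication: two different pools per compound.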
E coli WT exp = growth inhibitors of E. coli BW25113 wild type; actives 0.15% (n = 98,000); OD600 absorbance; growth inhibition, % at 100 µM;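 active means growth inhibition above about 50% at one test dose, limit read from the data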;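 further: growth measured after 20 h incubation at 37 °C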
Ecoli tolC = growth inhibitors of E. coli BW25113 tolC mutant. OD615. AID 573. actives 2.2% (n = 65,000). growth inhibition, % at 10 µM (by protocol);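 active means growth inhibition at or above a cutoff equal to the mean over every tested compound plus 3 SD, cut at about 60% in these data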;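 further: growth measured after 20 h incubation at 37 °C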
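Assay system: tolC-deleted E. coli BW25113. Medium: kanamycin-containing LB broth (50 µg/mL). Dosing: 10 µM final, single dose. Timing: bacterial growth with compound for 20 h at 37 °C. Detection: A615 absorbance measurement. Read-out basis: growth inhibition in percent.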
Ec RNAP inh = Escherichia coli RNA polymerase inhibition | inhibition, %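 (tested at 10 µM)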 | AID 559 | actives 0.2% (n = 62,000) | P0A8V2 | E. coli RNA polymerase, fluorescence transcription assay; in the data active means inhibition above about 20%;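 further: 0% = enzyme without compound and 100% = no enzyme blank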
MMP13 inh = MMP13 (human) collagenase inhibition. P45452. MMP-13 fTHP FRET cleavage, Mca fluorescence. inhibition, % at 4 µM. actives 0.07% (n = 65,000). AID 570;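 active means inhibition above the mean of compound-free control plate wells plus 3 SD, cut at about 14% in these data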;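 further: 0% = DMSO wells and 100% = wells with reference MMP-13 inhibitor after basal subtraction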
* hit, by the source's call. Shown is part of a subset that was picked to be rich in hits.

For COc1ccccc1/C=C1/SC(=Nc2ccc(F)cc2)NC1=O the results were HePTP inhibitor 1.
CC(=O)Nc1ccc(NS(=O)(=O)c2ccc(C(C)(C)C)cc2)cc1 was read as HePTP inhibitor 96*.
Screening COc1ccc(C(c2c(C)[nH]c3ccccc23)c2c(C)[nH]c3ccccc23)cc1OC returned HePTP inhibitor 1.
`Cc1ccc(Cl)cc1N1CCN(Cc2nnnn2Cc2ccco2)CC1` gave HePTP inhibitor 0, AP ELISA ortho 7, E coli WT exp -15, Ecoli tolC 65*, Ec RNAP inh 4 and MMP13 inh 2.
For COc1ccccc1CNC(=O)c1c(N)n(CCCN2CCOCC2)c2nc3ccccc3nc12 the results were E coli WT exp 9.
`O=c1cc(C(F)(F)C(F)F)oc2ccccc12` gave E coli WT exp 4.
Screening O=C(Nc1nc(-c2ccccc2)cs1)c1cccs1 returned HePTP inhibitor 3, AP ELISA ortho 13, E coli WT exp -8, Ecoli tolC 98*, Ec RNAP inh 10 and MMP13 inh -1.
For Cc1ccc(C(c2nnnn2CCc2ccccc2)N2CCSCC2)cc1 (stereo unspecified) the results were HePTP inhibitor 8, AP ELISA ortho -6, E coli WT exp -20, Ecoli tolC 64*, Ec RNAP inh 3 and MMP13 inh 3.
For Cc1ccc(O)c(-c2cc(-c3ccccc3C)[nH]n2)c1 the results were HePTP inhibitor 5, AP ELISA ortho -8, E coli WT exp 14, Ecoli tolC 100*, Ec RNAP inh 4 and MMP13 inh 3.
COc1ccc2nc(NC(=O)C3CCN(S(=O)(=O)c4cccs4)CC3)sc2c1 was read as E coli WT exp -11.
Screening COCCCNCCOCCOc1cccc(OC)c1 returned HePTP inhibitor 10.
`O=C(Cc1ccc(Cl)cc1)NNC(=O)c1ccccn1` gave HePTP inhibitor -3.
For C=CCn1c(=O)n2ncnc2c2c3c(sc21)CCCC3 the results were E coli WT exp 3.
Screening Cc1ccc(N=C2NC(=O)/C(=C/c3ccccc3F)S2)cc1 returned HePTP inhibitor 92*.
`Cc1cc(Cl)ccc1OC(C)C(=O)NCCC1=CCCCC1` (stereo unspecified) gave HePTP inhibitor 4.
For CCOC(=O)c1c(NC(=O)C2C3CCC(O3)C2C(=O)O)sc2c1CCC(CC)C2 (stereo unspecified) the results were HePTP inhibitor 103*.
Screening CCc1ccccc1NS(=O)(=O)c1ccc(OC)c(OC)c1 returned HePTP inhibitor 4.
`N#Cc1nc(COc2ccccc2)oc1N1CCC(Cc2ccccc2)CC1` gave HePTP inhibitor 1, AP ELISA ortho -11, E coli WT exp -15, Ecoli tolC 36, Ec RNAP inh 6 and MMP13 inh -8.
Screening Cc1ccc(S(=O)(=O)N(CC(=O)Nc2ccccc2F)c2cccc(Br)c2)cc1 returned HePTP inhibitor -9.
`Cc1cc2c(cc(C(=O)OCC(=O)NCc3cccs3)n2C(C)C)o1` gave HePTP inhibitor 12, AP ELISA ortho 4, E coli WT exp -8, Ecoli tolC 75*, Ec RNAP inh 9 and MMP13 inh 2.
For Cn1c(-c2ccc3c(c2)OCO3)cnc1N the results were HePTP inhibitor 7, AP ELISA ortho 0, E coli WT exp -2, Ecoli tolC 91*, Ec RNAP inh 13 and MMP13 inh -2.
`COc1ccc(Cn2nnc3c(=O)[nH]c(C(=O)NCCc4ccc(F)cc4)nc32)cc1OC` gave HePTP inhibitor 6, AP ELISA ortho 22, E coli WT exp -11, Ecoli tolC 21, Ec RNAP inh -12 and MMP13 inh 6.
CC(=O)NC1=NC(=O)/C(=C\c2ccc(Br)o2)S1 was read as HePTP inhibitor 102*.
CCC(Sc1nnc(-c2ccc(C)c(Cl)c2)n1CC)C(=O)Nc1nccs1 (stereo unspecified) was read as HePTP inhibitor 5, AP ELISA ortho 0, E coli WT exp 14, Ecoli tolC 81*, Ec RNAP inh 7 and MMP13 inh 1.
For Nc1cc(NC(=O)c2cccc(Cl)c2)cc(Oc2cccnc2)c1 the results were HePTP inhibitor -5.
`CCC(=O)Nc1ccc(C(=O)n2nc(C)cc2C)cc1` gave HePTP inhibitor 7, AP ELISA ortho 6, E coli WT exp -6, Ecoli tolC -2, Ec RNAP inh 5 and MMP13 inh 1.
Screening COc1ccc(OC)c(-c2cc(C(=O)N3CCCc4ccccc43)no2)c1 returned HePTP inhibitor -1, AP ELISA ortho 0, E coli WT exp -23, Ecoli tolC 65*, Ec RNAP inh 7 and MMP13 inh 3.
`CCOC(=O)C1CCCN(c2nc3ccccc3nc2C(C#N)C(=O)OCCOC)C1` (stereo unspecified) gave HePTP inhibitor -1, E coli WT exp -7, Ecoli tolC 8, Ec RNAP inh 9 and MMP13 inh 2.
`NC(=O)c1cccc(N=Cc2ccccc2[N+](=O)[O-])c1` gave HePTP inhibitor 1.
For CCOc1cc(/C=C2\SC(=S)N(c3cccc(C)c3)C2=O)ccc1O the results were HePTP inhibitor -5.
Screening O=C(O)c1cccc(NC2=C(Cl)C(=O)N(c3ccc(Cl)cc3)C2=O)c1 returned HePTP inhibitor 104*.
For CCC(=O)Nc1ccc(C(=O)n2ccc(C)n2)cc1 the results were HePTP inhibitor 3, AP ELISA ortho 35*, E coli WT exp 9, Ecoli tolC -14, Ec RNAP inh 7 and MMP13 inh -4.
For CCCOc1ccc(/C=N/NS(=O)(=O)c2ccc3ccccc3c2)cc1OC the results were HePTP inhibitor 103*.
Screening Oc1ccccc1-c1cc(-c2ccco2)[nH]n1 returned HePTP inhibitor 6 and E coli WT exp 17.
Screening Cc1ccc(-c2nn(-c3ccccc3)cc2CSC(=N)N)cc1 returned E coli WT exp 98*.
For N#Cc1nc(Cc2cccc3ccccc23)oc1NCc1ccc(F)cc1 the results were HePTP inhibitor 2, AP ELISA ortho -2, E coli WT exp 4, Ecoli tolC 71*, Ec RNAP inh 9 and MMP13 inh -7.
